Series [1] deals with Jurkat. Nature of the series: Cell cycle arrest in human Jurkat E6-1 cells assessed as accumulation at G2/M phase at 31 uM after 24 hrs by FACS flow cytometry. The class given is functional. In outline: (§1)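 Jurkat E6 cells grown in RPMI 1640 with 10% FBS at 37 °C, 5% CO2. Compounds were serially diluted in medium starting 50% above the M21 IC50. 4.0 × 10^5 cells were exposed for 24 h, then washed and spiked with chicken red blood cells as internal standard. Cells were fixed in ice-cold ethanol, stained with 1 μg/mL DAPI on ice for 1 h, and phase distribution was read by flow cytometry. The control was 0.5% DMSO.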

Series [2] concerns Jurkat. Nature of the series: Cell cycle arrest in human Jurkat E6-1 cells assessed as accumulation at S phase at 31 uM after 24 hrs by FACS flow cytometry. In kind it is functional. Summed up: (§2)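 Jurkat E6 T-lymphoblasts in RPMI 1640 with 10% FBS, 37 °C, 5% CO2. […] Chicken red blood cells were added as internal standard. Cells were fixed in ice-cold EtOH and stained with 1 μg/mL DAPI on ice for 1 h before flow cytometry of phase distribution. Vehicle control was 0.5% DMSO.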

For a further series, the system named is HT-29. Nature of the series: Cytotoxicity against human HT-29 cells after 48 hrs by SRB assay. In kind it is functional, cell-based. Conditions: HT-29, 48 h. In outline: (§3)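 NCI sulforhodamine B protocol. Cells were grown in high-glucose DMEM with 5% FBS and seeded per well at 4 × 10^3 (HT-29), 3.5 × 10^3 (M21) or 3 × 10^3 (MCF-7), then allowed 24 h to attach. Serial dilutions from 200 μM to 780 nM final were applied in DMSO <0.5% for 48 h. Cells were fixed with cold TCA (10% final) and stained with SRB, with absorbance read at 530–568 nm. Growth inhibition was computed against day-0 plates, giving the 50% inhibitory concentration. At least two experiments in triplicate, CV <10%.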

A further series has as its system MCF7. Nature of the series: Cytotoxicity against human MCF7 cells after 48 hrs by SRB assay. In kind it is functional, cell-based. Conditions: MCF7, 48 h. Summed up:
as §3

Series [3] concerns Jurkat. Put plainly: Cell cycle arrest in human Jurkat E6-1 cells assessed as accumulation at G0/G1 phase at 31 uM after 24 hrs by FACS flow cytometry. In kind it is functional. In outline:
(§4)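 Jurkat E6 cells cultured in RPMI 1640 with 10% FBS at 37 °C, 5% CO2. Compounds serially diluted in medium, starting 50% above the M21 IC50. 4.0 × 10^5 cells were exposed for 24 h. Cells were washed with PBS, chicken red blood cells added as internal standard, and fixed in ice-cold EtOH. After 1 h on ice in PBS with 1 μg/mL DAPI, phase distribution was read by flow cytometry. DMSO-treated cells served as control.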

In series [4] the test system is M21. Nature of the series: Induction of DNA damage response in human M21 cells assessed as phosphorylation of H2AX into gammaH2AX at IC50 after 24 hrs by DAPI staining-based immunofluorescence assay. In kind it is functional, cell-based. In outline: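 M21 cells (1 × 10^5) on fibronectin-coated coverslips, grown 24 h, then exposed to agent for 24 h at 37 °C; 0.5% DMSO control. Fixed with 3.7% formaldehyde and permeabilized with 0.1% saponin/3% BSA. Probed with mouse anti-H2AX pS139 antibody for 2 h at room temperature. Nuclei counterstained with DAPI; nuclear γH2AX foci viewed by epifluorescence microscopy.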

Series [5] concerns M21. Nature of the series: Cytotoxicity against human M21 cells after 48 hrs by SRB assay. The class given is functional, cell-based. To be noted: M21, 48 h. Summed up: as §3
The test system of series [6] is Jurkat. Nature of the series: Cell cycle arrest in human Jurkat E6-1 cells assessed as accumulation at G2/M phase at 32 uM after 24 hrs by FACS flow cytometry. The class given is functional. In outline: as §1
The subject of series [7] is Jurkat. Nature of the series: Cell cycle arrest in human Jurkat E6-1 cells assessed as accumulation at G0/G1 phase at 32 uM after 24 hrs by FACS flow cytometry. The class given is functional. Summed up: as §4
Series [8] deals with Jurkat. Nature of the series: Cell cycle arrest in human Jurkat E6-1 cells assessed as accumulation at S phase at 32 uM after 24 hrs by FACS flow cytometry. In kind it is functional. In outline:
as §2

Series [9] in a line: Toxicity in fertilized chicken embryo assessed as mortality rate at 30 ug per egg, iv administered on day 11 measured on day 17 by CAM assay. The class given is organism-based, Gallus gallus. To be noted: in vivo, read-out: Activity. In outline: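 Fertilized chicken eggs grafted on the CAM with HT-1080 cells (3.5 × 105/egg) received a 100 μL intravenous injection under the CAM on day 11. The drug was diluted in Cremophor EL/99% ethanol/PBS (1/1/14 v/v). Groups held 10–12 eggs and were incubated until day 17, when dead embryos and signs of toxicity were counted per group.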

The next series deals with HT-1080. Put plainly: Antitumor activity against human HT1080 cells xenografted in chicken chorioallantoic membrane assessed as inhibition of tumor growth at 30 ug per egg, iv administered on day 11 measured on day 17 by CAM assay. The class given is functional. In outline:
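HT-1080 fibrosarcoma cells (3.5 × 105/egg) were applied onto freshly exposed CAM of fertilized chicken eggs. On day 11, drug from a DMSO stock was diluted in Cremophor EL/99% ethanol/PBS (1/1/14 v/v) and 100 μL was injected into a vein under the CAM. Groups of 10–12 eggs were kept to day 17, embryos were euthanized at 4 °C for ≥4 h, and tumor wet weight was recorded.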

Series [10] concerns Jurkat. Nature of the series: Cell cycle arrest in human Jurkat E6-1 cells assessed as accumulation at S phase at 2.2 uM after 24 hrs by FACS flow cytometry. In kind it is functional. Summed up:
as §1

In series [11] the test system is Jurkat. Put plainly: Cell cycle arrest in human Jurkat E6-1 cells assessed as accumulation at G2/M phase at 2.2 uM after 24 hrs by FACS flow cytometry. In kind it is functional. Summed up:
as §1

Series [12] has as its system Jurkat. Put plainly: Cell cycle arrest in human Jurkat E6-1 cells assessed as accumulation at G0/G1 phase at 2.2 uM after 24 hrs by FACS flow cytometry. In kind it is functional. Summed up: as §4
Series [13] has as its system Jurkat. Put plainly: Cell cycle arrest in human Jurkat E6-1 cells assessed as accumulation at G2/M phase at 40 uM after 24 hrs by FACS flow cytometry. The class given is functional. In outline: as §1
Series [14] relates to Jurkat. Put plainly: Cell cycle arrest in human Jurkat E6-1 cells assessed as accumulation at G0/G1 phase at 40 uM after 24 hrs by FACS flow cytometry. The class given is functional. Summed up:
as §4

Series [15] deals with Jurkat. Nature of the series: Cell cycle arrest in human Jurkat E6-1 cells assessed as accumulation at S phase at 40 uM after 24 hrs by FACS flow cytometry. The class given is functional. In outline: as §2
The test system of series [16] is Jurkat. Nature of the series: Cell cycle arrest in human Jurkat E6-1 cells assessed as accumulation at S phase at 26 uM after 24 hrs by FACS flow cytometry. In kind it is functional. In outline:
as §2

Series [17] has as its system Jurkat. Nature of the series: Cell cycle arrest in human Jurkat E6-1 cells assessed as accumulation at G2/M phase at 26 uM after 24 hrs by FACS flow cytometry. The class given is functional. In outline: as §1
The test system of series [18] is Jurkat. Put plainly: Cell cycle arrest in human Jurkat E6-1 cells assessed as accumulation at G0/G1 phase at 26 uM after 24 hrs by FACS flow cytometry. In kind it is functional. Summed up: as §4
Series [19] has as its system Jurkat. Put plainly: Cell cycle arrest in human Jurkat E6-1 cells assessed as accumulation at S phase at 2.5 uM after 24 hrs by FACS flow cytometry. The class given is functional. In outline: as §1
The test system of series [20] is Jurkat. Put plainly: Cell cycle arrest in human Jurkat E6-1 cells assessed as accumulation at G0/G1 phase at 2.5 uM after 24 hrs by FACS flow cytometry. In kind it is functional. In outline:
as §4

In series [21] the test system is Jurkat. Nature of the series: Cell cycle arrest in human Jurkat E6-1 cells assessed as accumulation at G2/M phase at 2.5 uM after 24 hrs by FACS flow cytometry. The class given is functional. Summed up:
as §1

The source made the active and inactive calls. The rule behind the calls is not given here.

Consider `O=C(NCCCCl)Nc1ccc(S(=O)(=O)Oc2ccc(O)cc2)cc1`, for which the Activity with Jurkat [1] is on record as 12%; in the series with Jurkat [2] it was 65%; with Jurkat [3] it was 23%. Also, the IC50 in the series with HT-29 amounted to 50 µM; in the series with MCF7, 51 µM; in the series with M21 [5] it was 47 µM. In addition, the result in the series with M21 [4] was Active.

As to `CCNC(=O)Nc1cccc(S(=O)(=O)Oc2ccc(O)cc2)c1`, the Activity in the series on Jurkat [6] came to 18%; with Jurkat [7], 43%; in the series with Jurkat [8] it was 39%. The figures for the IC50 in the series with HT-29, in the series with MCF7 and with M21 [5] were 75 µM, 64 µM and 42 µM, respectively.

Turning to `CCNC(=O)Nc1ccc(S(=O)(=O)Oc2ccccc2CC)cc1`, in series [9], the mortality at 6 days was found to be 9%. Besides, the TGI in the series with HT-1080 amounted to 45%. For the same molecule, the values for the Activity in the series with Jurkat [10], in the series with Jurkat [11] and with Jurkat [12] were 75%, 14% and 11%, respectively. In addition, the values for the IC50 with HT-29, with MCF7 and in the series on M21 [5] were 12 µM, 3.4 µM and 2.5 µM, respectively. Besides, the result in the series on M21 [4] was Active.

Regarding `CCNC(=O)Nc1cccc(S(=O)(=O)Oc2ccccc2C)c1`, the Activity in the series with Jurkat [13] amounted to 15%; with Jurkat [14], 25%; in the series on Jurkat [15], 60%. Further, the IC50 in the series on HT-29 stood at 44 µM; in the series on MCF7 it was 55 µM; in the series with M21 [5] it was 51 µM. Further, the result in the series on M21 [4] was Active.

`CCCc1ccccc1NS(=O)(=O)c1cccc(NC(=O)NCCCCl)c1`: the Activity turned out to be 43% with Jurkat [16], 13% in the series on Jurkat [17] and 44% in the series with Jurkat [18]. In addition, the values for the IC50 with HT-29, in the series on MCF7 and in the series with M21 [5] were 15 µM, 18 µM and 23 µM, respectively.

As to `CCNC(=O)Nc1ccc(S(=O)(=O)Oc2ccccc2C)cc1`, in series [9], the mortality at 6 days stood at 9%. The Activity is on record as 61% in the series with Jurkat [19], 23% in the series with Jurkat [20] and 16% in the series on Jurkat [21]. For the same molecule, the TGI in the series with HT-1080 was 68%. The values for the IC50 in the series with HT-29, in the series on MCF7 and with M21 [5] were 12 µM, 4.5 µM and 3.1 µM, respectively. Also, the outcome with M21 [4] was Active.
